# Experimental data taken from ChEMBL document CHEMBL4765333, “Novel NO-releasing scopoletin derivatives induce cell death via mitochondrial apoptosis pathway and cell cycle arrest” (Eur J Med Chem, 2020).
# What was measured:
# [1] = system: MCF7; assay: Antiproliferative activity against human MCF7 cells assessed as inhibition of cell growth rate at 10 uM measured after 48 hrs by MTT assay; format: functional
# Procedure, shortened: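 MCF-7 cells in DMEM with 10% FBS exposed to a single 10 µM concentration for 48 h. Read-out by MTT (0.5 mg/ml, 4 h, DMSO dissolution, A570). Inhibition rate given versus untreated control as mean ± SD, n = 3.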
# [2] = Anticancer activity against human MDA-MB-231 cells assessed as inhibition of cell proliferation measured after 48 hrs by MTT assay; format: functional, cell-based; details: MDA-MB-23, 48 h
# Procedure, shortened: (§1)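 Cells seeded at ~5,000/well, grown 24 h to partial monolayer, then exposed 48 h at 37°C, 5% CO2 to 0.5, 1, 2, 4, 10 and 20 µM (DMSO ≤0.1%). MTT final 0.5 mg/ml for 4 h, formazan dissolved in DMSO, A570. Survival expressed as % of untreated control; IC50 from dose-response curves; three independent experiments. MDA-MB-231, MCF-7, HepG2 in DMEM; A549 and LO-2 in RPMI-1640; 10% FBS.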
# [3] = system: HepG2; assay: Anticancer activity against human HepG2 cells assessed as inhibition of cell proliferation measured after 48 hrs by MTT assay; format: functional, cell-based; details: HepG2, 48 h; procedure, shortened: as §1
# [4] = system: MCF7; assay: Anticancer activity against human MCF7 cells assessed as inhibition of cell proliferation measured after 48 hrs by MTT assay; format: functional, cell-based; details: MCF7, 48 h; procedure, shortened: as §1
# [5] = system: L02; assay: Cytotoxicity against human L02 cells assessed as reduction in cell viability measured after 48 hrs by MTT assay; format: cell-based; details: L02, 48 h; procedure, shortened: as §1
# [6] = system: A549; assay: Anticancer activity against human A549 cells assessed as inhibition of cell proliferation measured after 48 hrs by MTT assay; format: functional, cell-based; details: A549, 48 h
# Procedure, shortened: as §1, with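 “experiments.” for “experiments. MDA-MB-231, MCF-7, HepG2 in DMEM; A549 and LO-2 in RPMI-1640; 10% FBS.”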
# [7] = Prodrug release in human MDA-MB-231 cells assessed as increase in intracellular NO level at 25 uM measured after 2.5 hrs by total nitric oxide assay; format: ADME, cell-based; details: mda-mb-23, 2.5 h
# Procedure, shortened: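 MDA-MB-231 (2×10^5 cells/well) cultured 24 h, then treated 2.5 h with compound at 25 µM or DMSO. Cells harvested, lysed in nitric oxide assay buffer 1 h on ice; lysate NO quantified with a total nitric oxide assay kit. Mean ± SD, n = 3.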
# [8] = Anticancer activity against human MDA-MB-231 cells assessed as inhibition of cell proliferation measured after 48 hrs in presence of 3-amino-7-hydroxy-6-methoxy-2H-chromen-2-one by MTT assay; format: functional, cell-based; details: MDA-MB-23, 48 h
# Procedure, shortened: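 MDA-MB-231 cells in DMEM with 10% FBS, ~5,000 cells/well, 24 h attachment, then compound for 48 h at 37°C, 5% CO2. MTT 0.5 mg/ml final for 4 h, DMSO solubilization, absorbance 570 nm; inhibition relative to untreated cells; experiments done three times.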
# [9] = Prodrug release in human MDA-MB-231 cells assessed as increase in intracellular NO level at 10 uM measured after 2.5 hrs by DAF-FM DA reagent based scanning electron microscopy; format: ADME, cell-based; details: mda-mb-231, 2.5 h, in the assay text read “laser scanning confocal microscopy” for “scanning electron microscopy”
# Procedure, shortened: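 After 24 h growth at 5×10^4 cells/well, MDA-MB-231 cells loaded with DAF-FM DA (5 µM) 30 min at 37°C, 5% CO2, PBS-washed, then incubated 2.5 h with compound at 1 or 10 µM (scopoletin at 10 µM). NO fluorescence imaged by laser scanning confocal microscopy.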
Compound,inhibition at 10 µM [1] [%],IC50 [2] [µM],IC50 [3] [µM],IC50 [4] [µM],IC50 [5] [µM],IC50 [6] [µM],Drug metabolism [7],IC50 [8] [µM],Drug metabolism [9]
COc1cc2cc(N)c(=O)oc2cc1O,7.13,> 25,–,–,–,–,–,–,–
COc1cc2cc(N)c(=O)oc2cc1OCCOc1no[n+]([O-])c1S(=O)(=O)c1ccccc1,88.5,2.46,3.06,2.77,9.82,5.91,Metabolite_Detected,–,–
COc1cc2cc(N)c(=O)oc2cc1OCCCCCOc1no[n+]([O-])c1S(=O)(=O)c1ccccc1,88.8,2.4,3.46,2.62,12.2,6.88,Metabolite_Detected,–,–
COc1cc2cc(NC(C)=O)c(=O)oc2cc1OCCCCCCOc1no[n+]([O-])c1S(=O)(=O)c1ccccc1,48.6,7.89,6.59,11.3,17.3,15,Metabolite_Detected,–,–
COc1cc2cc(N)c(=O)oc2cc1OCCCCCCOc1no[n+]([O-])c1S(=O)(=O)c1ccccc1,84.4,2.93,3.06,3.14,10.3,8.06,Metabolite_Detected,–,–
COc1cc2ccc(=O)oc2cc1OCCCCCOc1no[n+]([O-])c1S(=O)(=O)c1ccccc1,87.1,3.17,3.42,3.85,8.86,10.6,Metabolite_Detected,–,–
COc1cc2cc(NC(C)=O)c(=O)oc2cc1OCCOc1no[n+]([O-])c1S(=O)(=O)c1ccccc1,83.7,4.99,4.83,6.89,10.2,8.79,Metabolite_Detected,–,–
COc1cc2cc(NC(C)=O)c(=O)oc2cc1O,5.21,–,–,–,–,–,–,–,–
COc1cc2ccc(=O)oc2cc1OCCOc1no[n+]([O-])c1S(=O)(=O)c1ccccc1,89.2,2.86,3.61,3.54,10.9,7.24,Metabolite_Detected,–,–
COc1cc2cc(NC(C)=O)c(=O)oc2cc1OCCCCCOc1no[n+]([O-])c1S(=O)(=O)c1ccccc1,73.6,4.34,5.42,6.27,13.8,11.4,Metabolite_Detected,–,–
COc1cc2ccc(=O)oc2cc1OCCCCCCOc1no[n+]([O-])c1S(=O)(=O)c1ccccc1,84.8,3.35,3.79,4.48,12.4,9.43,Metabolite_Detected,–,–
COc1cc2cc(NC(C)=O)c(=O)oc2cc1OCCCCOc1no[n+]([O-])c1S(=O)(=O)c1ccccc1,80.4,3.15,3.29,3.44,9.19,7.19,Metabolite_Detected,–,–
COc1cc2ccc(=O)oc2cc1OCCCCOc1no[n+]([O-])c1S(=O)(=O)c1ccccc1,84.4,2.79,3.25,3.04,9.33,6.14,Metabolite_Detected,–,–
O=S(=O)(c1ccccc1)c1c(OCCCO)no[n+]1[O-],–,7.25,–,–,–,–,–,6.36,–
COc1cc2ccc(=O)oc2cc1O [SCOPOLETIN],7.95,> 25,> 25,> 25,> 25,> 25,–,–,Metabolite_Notdetected
COc1cc2cc(NC(C)=O)c(=O)oc2cc1OCCCOc1no[n+]([O-])c1S(=O)(=O)c1ccccc1,88.5,3.81,2.82,2.4,8.36,9.81,Metabolite_Detected,–,–
COc1cccc2c1C(=O)c1c(O)c3c(c(O)c1C2=O)C[C@@](O)(C(=O)CO)C[C@@H]3O[C@H]1C[C@H](N)[C@H](O)[C@H](C)O1 [DOXORUBICIN],–,0.55,0.62,0.6,0.59,–,–,–,–
COc1cc2ccc(=O)oc2cc1OCCCOc1no[n+]([O-])c1S(=O)(=O)c1ccccc1,88.6,1.85,2.9,2.27,7.82,5.45,–,–,–
COc1cc2cc(N)c(=O)oc2cc1OCCCCOc1no[n+]([O-])c1S(=O)(=O)c1ccccc1,89,1.93,2.64,2.28,8.63,5.03,Metabolite_Detected,–,–
